Results: the RNAGym collection of RNA variant scans (doi:10.1126/science.aae0568)
Fewer inactive variants are shown than the library holds.

B1: tRNA (parent)
chain: GUUCCGUUGGCGUAAUGGUAACGCGUCUCCCUCCUAAGGAGAAGACUGCGGGUUCGAGUCCCGUACGGAACG

Variants of: B1
Assay: yeast fitness relative to wild type (ratio to wild type); higher = fitter; tRNA-Arg(CCU), competitive growth, 37 C, YPD
Method in brief: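 Amplicons of the tRNA-Arg(CCU) gene were sequenced, 100-nucleotide paired-end, from the start population and from each end population of a pooled yeast competition. The competition, in six parallel replicates, lasted 24 hours in YPD at 37°C. Fitness relative to wild type was calculated from changes in genotype frequencies. Genotypes had to have ≥ 100 starting reads, and estimates < 0.5 were set to 0.5.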

| Variant | yeast fitness |
| --- | --- |
| U2C A20U G38C | ≤ 0.5 |
| U2C A20U U28A | ≤ 0.5 |
| U2C A20U U28A G67U | 0.579 |
| U2C A21U C30U | ≤ 0.5 |
| U2C A21U U54G | ≤ 0.5 |
| U2C A36U A65C | ≤ 0.5 |
| U2C A37G C49G A57U G68C A70G | ≤ 0.5 |
| U2C A37G G39A | ≤ 0.5 |
| U2C A37U U53A | 0.727 |
| U2C A40C A42U C49G C66G | ≤ 0.5 |
| U2C A40C A69C | 0.633 |
| U2C A40C C66A | ≤ 0.5 |
| U2C A40C G52C | 0.528 |
| U2C A40C G52C G67A | 0.56 |
| U2C A40G U54A | ≤ 0.5 |
| U2C A40U | 1.05 |
| U2C A40U G50A | 0.571 |
| U2C A42C | 0.914 |
| U2C A42G | 0.821 |
| U2C A42U | 0.937 |
| U2C A43G | 0.887 |
| U2C A43G A57C A65U | ≤ 0.5 |
| U2C A43U G44C | ≤ 0.5 |
| U2C A57G C66G | ≤ 0.5 |

| Variant | yeast fitness |
| --- | --- |
| U2C A57U C62U | 0.549 |
| U2C A57U C62U U64C | ≤ 0.5 |
| U2C A57U G67C | 0.562 |
| U2C A65C | 0.86 |
| U2C A65G G68A A69C | 0.563 |
| U2C A70G | 0.945 |
| U2C C4A C11U C29U G67A A70U | ≤ 0.5 |
| U2C C4A C34A A43G G52C C60G A65G | ≤ 0.5 |
| U2C C4A G17A C60G | ≤ 0.5 |
| U2C C4A G18C G63A | 0.633 |
| U2C C4A U8C G18C U35C G63A | ≤ 0.5 |
| U2C C4A U28C G44C | 0.601 |
| U2C C4U | 0.969 |
| U2C C4U A36G G44C | 0.615 |
| U2C C4U A37C G48A C60G A65U | ≤ 0.5 |
| U2C C4U A70C | 0.733 |
| U2C C4U C33A G41C C60U A65U A69U | ≤ 0.5 |
| U2C C4U C46U G50U C55U | ≤ 0.5 |
| U2C C4U C62U | 0.698 |
| U2C C4U G25C C29U C66A | ≤ 0.5 |
| U2C C4U G25C C29U G68A | ≤ 0.5 |
| U2C C4U U47A | 0.525 |
| U2C C5A | 0.845 |
| U2C C5A C24A | ≤ 0.5 |

| Variant | yeast fitness |
| --- | --- |
| U2C C5A C29G G48A A69U | ≤ 0.5 |
| U2C C5U A40U G50A | ≤ 0.5 |
| U2C C5U U54C | ≤ 0.5 |
| U2C C11A | ≤ 0.5 |
| U2C C11A C22G G41A A43C G51C | ≤ 0.5 |
| U2C C11A C22G G41A A43C G51C C66U G67C | ≤ 0.5 |
| U2C C11A C22G G41A A43C G51C C66U G67U | 0.584 |
| U2C C11A C22G U54C G56A | ≤ 0.5 |
| U2C C11A C34G G51A | ≤ 0.5 |
| U2C C11A G12A U35G U59A | ≤ 0.5 |
| U2C C11A G41C C61A | ≤ 0.5 |
| U2C C11G A37G G51C A57G | 0.632 |
| U2C C11G C22G | ≤ 0.5 |
| U2C C11G C22G G56A G63A | ≤ 0.5 |
| U2C C11U A21C U26C C49U A57U | ≤ 0.5 |
| U2C C11U G12A A15G | ≤ 0.5 |
| U2C C11U G25U C29U G39A | ≤ 0.5 |
| U2C C11U G56C C62U | ≤ 0.5 |
| U2C C11U G68A | 0.544 |
| U2C C11U U59A | 0.586 |
| U2C C22G G51C A70G | ≤ 0.5 |
| U2C C22U A69C | 0.511 |
| U2C C22U G38C C46U | ≤ 0.5 |
| U2C C24A | 0.574 |

| Variant | yeast fitness |
| --- | --- |
| U2C C24A C33A C46U | ≤ 0.5 |
| U2C C24A C49A | ≤ 0.5 |
| U2C C24A C66U | 0.61 |
| U2C C24G A42U G67A | ≤ 0.5 |
| U2C C24G C29U C62G C66A | ≤ 0.5 |
| U2C C24G C33G U53C C55U A70G | ≤ 0.5 |
| U2C C24G C46U | ≤ 0.5 |
| U2C C24G C61G | ≤ 0.5 |
| U2C C24G U26A C31G | 0.639 |
| U2C C24U | 0.952 |
| U2C C24U A57U | ≤ 0.5 |
| U2C C24U A70C | 0.708 |
| U2C C24U C29U C30A | 0.59 |
| U2C C24U G25C U26A A57G | 0.878 |
| U2C C24U G44C | ≤ 0.5 |
| U2C C27A C60G | ≤ 0.5 |
| U2C C27G | 0.748 |
| U2C C27G U28A A43U C61A C62U A65U A69C | ≤ 0.5 |
| U2C C27G U28A C61U | ≤ 0.5 |
| U2C C27U | 0.881 |
| U2C C27U A36C | ≤ 0.5 |
| U2C C27U A36G | 0.575 |
| U2C C27U A43G | 0.593 |
| U2C C27U A43G G56A | ≤ 0.5 |

| Variant | yeast fitness |
| --- | --- |
| U2C C27U C46U G48A | 0.636 |
| U2C C29A | 0.659 |
| U2C C29A A57C | ≤ 0.5 |
| U2C C29A C31A A40U C49U | 0.554 |
| U2C C29A C34G A43U G52A | 0.682 |
| U2C C29A G44C C46G C62A | ≤ 0.5 |
| U2C C29A G63A | ≤ 0.5 |
| U2C C29G | 0.626 |
| U2C C29U | 0.81 |
| U2C C29U A37G A65G | ≤ 0.5 |
| U2C C29U A37G C66U | 0.578 |
| U2C C29U C66G G68A | ≤ 0.5 |
| U2C C29U G38C A43U U53G | ≤ 0.5 |
| U2C C29U G56A | 0.625 |
| U2C C30A U47C A65C C66G | ≤ 0.5 |
| U2C C30G C33A | ≤ 0.5 |
| U2C C30U C33U | 0.512 |
| U2C C31A A70U | 0.76 |
| U2C C31A G38C G50A | 0.604 |
| U2C C31G C55G | 0.569 |
| U2C C31G G58C G67C | 0.53 |
| U2C C31G U35A | ≤ 0.5 |
| U2C C33U A42C U64C A70G | ≤ 0.5 |
| U2C C33U A42G G44C | ≤ 0.5 |

| Variant | yeast fitness |
| --- | --- |
| U2C C33U C61G | ≤ 0.5 |
| U2C C34A | 0.77 |
| U2C C34G U59A | ≤ 0.5 |
| U2C C46A | 0.942 |
| U2C C46G G63A A70U | ≤ 0.5 |
| U2C C46U U59C | 0.705 |
| U2C C49U | 0.808 |
| U2C C55A | 0.7 |
| U2C C55A A57C G67C G68A | 0.575 |
| U2C C55G G56C A69U | ≤ 0.5 |
| U2C C60A C66U | 0.576 |
| U2C C61G A65U | 0.547 |
| U2C C61U A65G | 0.711 |
| U2C C61U G68A | ≤ 0.5 |
| U2C C66U | 0.968 |
| U2C G6A A42C C66U | ≤ 0.5 |
| U2C G6A A57U C62U | ≤ 0.5 |
| U2C G6A C31U C49U | 0.641 |
| U2C G6A C61G | ≤ 0.5 |
| U2C G6A G23A C27U A45C C60A | 0.605 |
| U2C G6C | 0.861 |
| U2C G6C C11G A15C G25C C27G C30G G38C | ≤ 0.5 |
| U2C G6C G25A A36C | ≤ 0.5 |
| U2C G9C A69C | 0.524 |

| Variant | yeast fitness |
| --- | --- |
| U2C G9U A20C A57G A65C | ≤ 0.5 |
| U2C G9U C61G | ≤ 0.5 |
| U2C G10A G12A G18C C33U A69C | ≤ 0.5 |
| U2C G10A U54A C62U C66A | ≤ 0.5 |
| U2C G10C A21G | ≤ 0.5 |
| U2C G10C A40C G52C G67A | ≤ 0.5 |
| U2C G10C C11U C34A A37C C60A G67C | 0.7 |
| U2C G10C C24A C31U A36C A43C C55A | 0.546 |
| U2C G12A A15G A43U C62G | ≤ 0.5 |
| U2C G12A A36U C62G | ≤ 0.5 |
| U2C G12A C24A U28A A42C U47G C49G | 0.582 |
| U2C G12A G18C C33U | 0.561 |
| U2C G12A G18C C33U C55U | ≤ 0.5 |
| U2C G12A U19C A21U G58C | 0.603 |
| U2C G12C A14G C29U U59G G63C | ≤ 0.5 |
| U2C G12C A40C | ≤ 0.5 |
| U2C G17A A37C | 0.791 |
| U2C G17A A43C C49U U54A G56C A65U A70C | ≤ 0.5 |
| U2C G18A A36C A45U C49G | ≤ 0.5 |
| U2C G18A C24U | 0.529 |
| U2C G18A G25A | 0.599 |
| U2C G18A G25A C66U | ≤ 0.5 |
| U2C G18A U28C A42C G56C A65C | 0.61 |
